The subject of test [1] is Rattus norvegicus. Kind of test: Increase of total cholesterol level in cholesterol-fed male rats at 55 mg/kg/day relative to control. The format is functional. In short, it runs like this: (§1)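 Dietary (ad libitum) dosing of groups of six male Sprague–Dawley rats on a cholesterol diet for 8 days. Serum total cholesterol was quantitated enzymatically by a colorimetric method and expressed as % change relative to untreated controls, with significance at p < 0.05.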

Test [2] concerns Rattus norvegicus. Kind of test: Weight gain in cholesterol-fed male rats at 55 mg/kg/day relative to control. It is filed as functional. In short, it runs like this:
(§2)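 Groups of six male Sprague–Dawley rats on a cholesterol diet received the compound in the diet, ad libitum, over 8 days. Body weight gain is reported as % change relative to untreated controls.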

In test [3] the test system is Rattus norvegicus. Kind of test: Increase of HDL level in cholesterol-fed male rats by FPLC method at 55 mg/kg/day relative to control. It is filed as functional. The gist of the method:
(§3)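 Groups of six male Sprague–Dawley rats on a cholesterol diet received drug in the diet, ad libitum, for 8 days. Serum lipoproteins separated by FPLC, adapted for robotic automation, and cholesterol quantitated enzymatically by colorimetry. HDL given as % change versus untreated controls, with significance set at p < 0.05.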

Test [4] relates to Rattus norvegicus. Kind of test: Increase of HDL level in cholesterol-fed male rats by ultracentrifugation method at 55 mg/kg/day relative to control. The format is functional. The gist of the method:
(§4)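 Cholesterol-fed male Sprague–Dawley rats, six per group, given drug in the diet ad libitum for 8 days. Serum lipoproteins separated by classical ultracentrifugation and HDL cholesterol measured by an enzymatic colorimetric method. Expressed as % change versus untreated controls, with significance set at p < 0.05.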

The subject of test [5] is Rattus norvegicus. Kind of test: Triglyceride level in cholesterol-fed male rats at 55 mg/kg/day relative to control. The format is functional. The gist of the method: (§5)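 Male Sprague–Dawley rats on a cholesterol diet, in groups of six, received the compound in the diet ad libitum for 8 days. Serum triglycerides are expressed as % change relative to untreated controls, with significance at p < 0.05 versus controls.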

Test [6] has as its system Rattus norvegicus. Kind of test: Increase of Apolipoprotein A-I level in cholesterol-fed male rats at 55 mg/kg/day relative to control. It is filed as functional. The gist of the method:
(§6)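 Drug mixed into diet, fed ad libitum for 8 days to groups of six male Sprague–Dawley rats on a cholesterol diet. Serum Apo A-I measured by SDS–polyacrylamide gel electrophoresis or by rat competition ELISA. Reported as % change versus untreated controls, with significance set at p < 0.05.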

For test [7], the species on record is Rattus norvegicus. Kind of test: Increase in liver enzyme Alanine aminotransferase. The format is functional.
Test [8] is filed under the species Rattus norvegicus. Kind of test: Increase in liver enzyme Aspartate aminotransferase. Also on record: concentration or dose not given beside the values. It is filed as functional.
The species named for test [9] is Rattus norvegicus. Kind of test: Increase in liver enzyme Alkaline phosphatase. More on the design: concentration or dose not given beside the values. It is filed as functional.
Test [10] has as its system Rattus norvegicus. Kind of test: Increase of Apolipoprotein A-I level in cholesterol-fed male rats at 79 mg/kg/day relative to control. It is filed as functional. The gist of the method: as §6
Test [11] has as its system Rattus norvegicus. Kind of test: Increase of HDL level in cholesterol-fed male rats by ultracentrifugation method at 79 mg/kg/day relative to control. The format is functional. The gist of the method: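 Compound given in the diet, ad libitum, to groups of six male Sprague–Dawley rats on a cholesterol diet for 8 days. Serum lipoproteins were separated by classical ultracentrifugation, and HDL cholesterol was quantitated by an enzymatic colorimetric method. Results are reported as % change relative to untreated controls, with significance at p < 0.05 versus controls.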

Test [12] relates to Rattus norvegicus. Kind of test: Weight gain in cholesterol-fed male rats at 79 mg/kg/day relative to control. The format is functional. In short, it runs like this:
as §2

Test [13] relates to Rattus norvegicus. Kind of test: Increase of total cholesterol level in cholesterol-fed male rats at 79 mg/kg/day relative to control. The format is functional. In short, it runs like this:
as §1

Test [14] concerns Rattus norvegicus. Kind of test: Increase of HDL level in cholesterol-fed male rats by FPLC method at 79 mg/kg/day relative to control. It is filed as functional. The gist of the method:
as §3

Test [15] deals with Rattus norvegicus. Kind of test: Triglyceride level in cholesterol-fed male rats at 79 mg/kg/day relative to control. It is filed as functional. In short, it runs like this:
as §5

Test [16] concerns Rattus norvegicus. Kind of test: Weight gain in cholesterol-fed male rats at 50 mg/kg/day relative to control. The format is functional. In short, it runs like this:
as §2

In test [17] the test system is Rattus norvegicus. Kind of test: Increase of total cholesterol level in cholesterol-fed male rats at 50 mg/kg/day relative to control. The format is functional. The gist of the method: as §1
Test [18] concerns Rattus norvegicus. Kind of test: Triglyceride level in cholesterol-fed male rats at 50 mg/kg/day relative to control. The format is functional. In short, it runs like this:
as §5

The subject of test [19] is Rattus norvegicus. Kind of test: Increase of HDL cholesterol in normal-fed rat at 50 mg/kg/day. The format is functional.
Test [20] concerns Hamster. Kind of test: Increase of HDL cholesterol in chow-fed hamster at 45 mg/kg/day. It is filed as functional, organism-based. To be noted: Cricetulus griseus.
Test [21] deals with Hamster. Kind of test: Increase of HDL cholesterol in normal-fed hamster at 45 mg/kg/day. The format is functional, organism-based. The conditions noted are these: Cricetinae.
In another test the test system is Canis familiaris. Kind of test: Increase of HDL cholesterol in normal-fed dog at 250 mg/kg/day. To be noted: Canis lupus familiaris. It is filed as functional, organism-based.
The subject of test [22] is Rattus norvegicus. Kind of test: Increase of HDL level in cholesterol-fed male rats by ultracentrifugation method at 50 mg/kg/day relative to control. The format is functional. The gist of the method:
as §4

In test [23] the test system is Rattus norvegicus. Kind of test: Increase of HDL level in cholesterol-fed male rats by FPLC method at 50 mg/kg/day relative to control. The format is functional. In short, it runs like this: as §3
For test [24], the system named is Rattus norvegicus. Kind of test: Increase of Apo A-I level in cholesterol-fed male rats at 50 mg/kg/day relative to control. It is filed as functional. In short, it runs like this: as §6
Test [25] concerns Rattus norvegicus. Kind of test: Increase of HDL level in cholesterol-fed male rats by ultracentrifugation method at 63 mg/kg/day relative to control. It is filed as functional. In short, it runs like this:
as §4

In test [26] the test system is Rattus norvegicus. Kind of test: Weight gain in cholesterol-fed male rats at 63 mg/kg/day relative to control. The format is functional. The gist of the method:
as §2

In test [27] the test system is Rattus norvegicus. Kind of test: Increase of total cholesterol level in cholesterol-fed male rats at 63 mg/kg/day relative to control. It is filed as functional. The gist of the method:
as §1

Test [28] relates to Rattus norvegicus. Kind of test: Increase of HDL level in cholesterol-fed male rats by FPLC method at 63 mg/kg/day relative to control. The format is functional. In short, it runs like this: as §3
Test [29] deals with Rattus norvegicus. Kind of test: Increase of Apolipoprotein A-I level in cholesterol-fed male rats at 63 mg/kg/day relative to control. The format is functional. In short, it runs like this: as §6
For test [30], the system named is Rattus norvegicus. Kind of test: Triglyceride level in cholesterol-fed male rats at 63 mg/kg/day relative to control. It is filed as functional. In short, it runs like this: as §5
Test [31] addresses T1, Peroxisome proliferator-activated receptor alpha (Rattus norvegicus, UniProt P37230).
T1 sequence (P37230 whole entry): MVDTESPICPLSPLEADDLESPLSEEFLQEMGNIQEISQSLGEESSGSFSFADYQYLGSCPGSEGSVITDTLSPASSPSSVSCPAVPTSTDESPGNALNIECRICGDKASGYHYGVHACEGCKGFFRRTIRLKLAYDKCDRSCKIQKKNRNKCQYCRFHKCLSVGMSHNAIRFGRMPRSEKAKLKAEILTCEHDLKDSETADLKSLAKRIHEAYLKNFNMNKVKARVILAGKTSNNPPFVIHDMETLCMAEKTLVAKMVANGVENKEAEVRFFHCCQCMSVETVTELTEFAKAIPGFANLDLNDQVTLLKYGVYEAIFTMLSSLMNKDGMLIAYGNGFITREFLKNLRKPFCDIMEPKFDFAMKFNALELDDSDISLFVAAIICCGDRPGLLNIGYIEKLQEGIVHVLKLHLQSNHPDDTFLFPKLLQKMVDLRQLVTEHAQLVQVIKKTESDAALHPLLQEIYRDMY
Kind of test: Activity against PPAR-alpha.

The target of test [32] is T2, Peroxisome proliferator-activated receptor delta (Homo sapiens, UniProt Q03181).
T2 sequence (Q03181 whole entry): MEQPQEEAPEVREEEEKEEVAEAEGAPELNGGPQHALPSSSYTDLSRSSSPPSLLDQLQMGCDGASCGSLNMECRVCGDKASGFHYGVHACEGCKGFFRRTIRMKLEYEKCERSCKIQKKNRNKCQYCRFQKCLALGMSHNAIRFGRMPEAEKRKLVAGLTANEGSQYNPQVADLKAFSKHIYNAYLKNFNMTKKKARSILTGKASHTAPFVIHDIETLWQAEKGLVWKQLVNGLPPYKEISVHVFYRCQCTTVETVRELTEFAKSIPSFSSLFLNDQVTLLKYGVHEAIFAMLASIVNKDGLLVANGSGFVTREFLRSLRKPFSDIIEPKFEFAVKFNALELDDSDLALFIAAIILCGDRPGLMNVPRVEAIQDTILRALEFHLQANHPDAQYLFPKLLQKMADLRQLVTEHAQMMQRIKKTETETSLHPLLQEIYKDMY
Kind of test: Activity against PPAR-delta.

This passage reports Activity and EC50 results from ChEMBL document CHEMBL1148541, “Biological evaluation of 1-alkyl-3-phenylthioureas as orally active HDL-elevating agents” (Bioorg Med Chem Lett, 2006).

The source made the active and inactive calls. No cut-off for these calls is given here.

As for `Cc1ccc(Cl)cc1/N=C(\S)NCCO`, the Activity with Rattus norvegicus [1] was 39%; in the test with Rattus norvegicus [2], -104%; in the test on Rattus norvegicus [3] it was 241%; in the test with Rattus norvegicus [4] it was 75%; with Rattus norvegicus [5], -53%; in the test on Rattus norvegicus [6], 48%.
With `CCCC/N=C(\S)Nc1cc(Cl)ccc1C`, the Activity is 39% with Rattus norvegicus [1]; -53% with Rattus norvegicus [2]; 203% in the test on Rattus norvegicus [3]; 100% in the test with Rattus norvegicus [4]; -44% with Rattus norvegicus [5]; 38% in the test with Rattus norvegicus [6]. The Activity in the test filed under Rattus norvegicus [7] stood at 93%; in the test filed under Rattus norvegicus [8], 79%; in the test listed under Rattus norvegicus [9], 44%.
Take `CCC/N=C(\S)Nc1cc(OC)ccc1OC`: the Activity is given as 19% with Rattus norvegicus [10]; 108% in the test with Rattus norvegicus [11]; 14% in the test on Rattus norvegicus [12]; 60% in the test with Rattus norvegicus [13]; 97% with Rattus norvegicus [14]; -23% with Rattus norvegicus [15].
For `Cc1ccc(C)c(OCCCC(C)(C)C(=O)O)c1` [GEMFIBROZIL], the Activity with Rattus norvegicus [16] is recorded as 2%; with Rattus norvegicus [17] it was -23%; with Rattus norvegicus [18], -29%; with Rattus norvegicus [19] it was 25%; in the test on Rattus norvegicus [22], 104%; in the test on Rattus norvegicus [23], 139%. In addition, the Activity in the test on Rattus norvegicus [24] is recorded as 54%. Also, the result in the test on Hamster [20], in the test on Hamster [21] and with Canis familiaris was inactive.
With `CCC/N=C(\S)Nc1cc(Br)ccc1C`, the Activity is reported as 142% with Rattus norvegicus [25]; -29% with Rattus norvegicus [26]; 47% in the test with Rattus norvegicus [27]; 306% in the test with Rattus norvegicus [28]; 46% in the test on Rattus norvegicus [29]; -53% in the test with Rattus norvegicus [30]. In addition, the Activity in the test filed under Rattus norvegicus [9] came out at 44%.
Take `CCC/N=C(\S)Nc1cc(Cl)ccc1C`: the Activity in the test with Rattus norvegicus [1] is listed as 6%; with Rattus norvegicus [2] it was -78%; in the test on Rattus norvegicus [3], 292%; in the test with Rattus norvegicus [4], 83%; in the test with Rattus norvegicus [5], -54%; in the test with Rattus norvegicus [6], 54%. In addition, the concentration giving a half-maximal response (EC50) in test [31] and in test [32] was greater than 100 µM in each case.

As a reminder, the EC50 is the concentration giving half of the maximal effect.
